The test system of data set [1] is Rattus norvegicus. In words: Analgesic activity in Wistar albino rat […] assessed as increase in reaction time for tail withdrawal at 100 mg/kg, po after 300 mins by tail flick method. It is filed as functional. In outline: (§1)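 Rat tail-flick test: latency for the rat to withdraw its tail from hot water at 55 ± 0.5 °C. Drugs given orally. Reaction time in seconds read at 60, 90, 120 and 300 min after dosing. Treated animals compared with control and with a nimesulide standard. Wistar albino rats, 150-200 g, either sex; food withdrawn 12 h before and during testing.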

The test system of data set [2] is Rattus norvegicus. In words: Analgesic activity in Wistar albino rat […] assessed as increase in reaction time for tail withdrawal at 100 mg/kg, po after 180 mins by tail flick method. It is filed as functional.
Data set [3] has as its system Rattus norvegicus. In words: Toxicity in Wistar albino rat assessed as induction of gastric ulceration up to 3 g/kg, po after 8 hrs. Type of data set: organism-based, Stomach. As to conditions: in vivo, 3000 mg/kg. In outline: (§2)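 Acute toxicity: albino rats of either sex in groups of six, oral doses from 100 up to 3000 mg kg^-1. Rats observed continuously for 8 h for changes in motor activity, ataxia, tremors, convulsions, sedation and lacrimation. Ulceration and haemorrhagic spots also inspected.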

In data set [4] the test system is Rattus norvegicus. In words: Antiinflammatory activity in Wistar albino rat assessed as inhibition of carrageenan-induced paw oedema at 100 mg/kg, po measured 2 hrs after carrageenan challenge. Type of data set: functional. In outline: (§3)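 Albino rats, 6 per group, dosed orally at 100 mg kg^-1; ibuprofen 100 mg kg^-1 as standard. One hour after dosing, 0.1 ml of 1% carrageenan with 2% gum acacia in normal saline injected subplantar into the right hind paw. Paw volume measured by plethysmometer; % inhibition versus control calculated. One-way ANOVA with Dunnett's t test.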

Data set [5] deals with Rattus norvegicus. In words: Analgesic activity in Wistar albino rat […] assessed as reaction time for tail withdrawal at 100 mg/kg, po after 300 mins by tail flick method. Type of data set: functional. In outline:
as §1

For data set [6], the system named is Rattus norvegicus. In words: Antiinflammatory activity in Wistar albino rat assessed as inhibition of carrageenan-induced paw oedema at 100 mg/kg, po measured 5 hrs after carrageenan challenge. Type of data set: functional. In short, it runs like this:
as §3

Data set [7] deals with Rattus norvegicus. In words: Toxicity in Wistar albino rat assessed as mortality up to 3 g/kg, po after 24 hrs. Type of data set: organism-based. As to conditions: in vivo, 3000 mg/kg. In short, it runs like this: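 Albino rats of either sex, six per group, dosed orally from 100 up to 3000 mg kg^-1 body weight. Animals were watched continuously for 8 h for signs of acute toxicity such as altered motor activity, ataxia, tremors, convulsions, sedation and lacrimation, and were checked for mortality over a 24 h period. Food was withheld for 12 h before dosing.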

For data set [8], the system named is Rattus norvegicus. In words: Analgesic activity in Wistar albino rat […] assessed as reaction time for tail withdrawal at 100 mg/kg, po after 180 mins by tail flick method. It is filed as functional.
Data set [9] relates to Rattus norvegicus. In words: Analgesic activity in Wistar albino rat […] assessed as reaction time for tail withdrawal at 100 mg/kg, po after 120 mins by tail flick method. It is filed as functional. In outline:
as §1

In data set [10] the test system is Rattus norvegicus. In words: Antiinflammatory activity in Wistar albino rat assessed as inhibition of carrageenan-induced paw oedema at 100 mg/kg, po measured 3 hrs after carrageenan challenge. It is filed as functional. In outline: as §3
In data set [11] the test system is Rattus norvegicus. In words: Toxicity in Wistar albino rat assessed as effect on motor activity up to 3 g/kg, po after 8 hrs. Type of data set: organism-based. The conditions noted are these: in vivo, 3000 mg/kg. In outline: as §2
For data set [12], the system named is Rattus norvegicus. In words: Antiinflammatory activity in Wistar albino rat assessed as inhibition of carrageenan-induced paw oedema at 100 mg/kg, po measured 4 hrs after carrageenan challenge. It is filed as functional. In outline: as §3
In data set [13] the test system is Rattus norvegicus. In words: Toxicity in Wistar albino rat assessed as induction of haemorrhagic spots up to 3 g/kg, po after 8 hrs. It is filed as organism-based. The conditions noted are these: in vivo, 3000 mg/kg. In short, it runs like this:
as §2

In data set [14] the test system is Rattus norvegicus. In words: Toxicity in Wistar albino rat assessed as induction of sedation up to 3 g/kg, po after 8 hrs. Type of data set: organism-based. The conditions noted are these: in vivo, 3000 mg/kg. In short, it runs like this: as §2
The subject of data set [15] is Rattus norvegicus. In words: Antiinflammatory activity in Wistar albino rat assessed as inhibition of carrageenan-induced paw oedema at 100 mg/kg, po measured 0.5 hrs after carrageenan challenge. Type of data set: functional. In outline:
as §3

Data set [16] relates to Rattus norvegicus. In words: Analgesic activity in Wistar albino rat […] assessed as reaction time for tail withdrawal at 100 mg/kg, po after 30 mins by tail flick method. It is filed as functional.
The test system of data set [17] is Rattus norvegicus. In words: Antiinflammatory activity in Wistar albino rat assessed as inhibition of carrageenan-induced paw oedema at 100 mg/kg, po measured 1 hr after carrageenan challenge. Type of data set: functional. In outline: as §3
Data set [18] concerns Rattus norvegicus. In words: Toxicity in Wistar albino rat assessed as induction of convulsions and tremors up to 3 g/kg, po after 8 hrs. Type of data set: organism-based. As to conditions: in vivo, 3000 mg/kg. In short, it runs like this: as §2
Data set [19] relates to Rattus norvegicus. In words: Analgesic activity in Wistar albino rat […] assessed as reaction time for tail withdrawal at 100 mg/kg, po after 60 mins by tail flick method. It is filed as functional. In short, it runs like this:
as §1

SMILES strings stand for the structures.

Turning to `Cc1ccc2c(Cc3nn4c(CN5CCOCC5)c(-c5ccc(Br)cc5)nc4s3)coc2c1`, the Activity is 172.08% in data set [1]; 203.76% in data set [2]; “Non-toxic” in [3]; 7.3 s in [5]; “Non-toxic” in data set [7]; 8.15 s in data set [8]. Besides, the Activity in data set [9] is recorded as 6.45 s; in data set [11], “Non-toxic”; in data set [13], “Non-toxic”; in [14] it was “Non-toxic”; in data set [16], 3.5 s; in data set [18] it was “Non-toxic”. For the same molecule, in data set [19], the Activity stood at 4.067 s. The inhibition in vivo at 100 mg/kg in data set [4] was determined as 31.7%; in data set [6], 52.7%; in data set [10], 43.4%; in data set [12] it was 51.2%; in data set [15], 8.38%; in data set [17], 12.4%.

As to `Cc1ccc2c(Cc3nn4c(C#N)c(-c5ccc(Cl)cc5)nc4s3)coc2c1`, the Activity was 167.12% in [1]; 207.49% in data set [2]; “Non-toxic” in data set [3]; 7.167 s in data set [5]; “Non-toxic” in [7]; 8.25 s in data set [8]. The Activity is 6.617 s in [9]; “Non-toxic” in data set [11]; “Non-toxic” in data set [13]; “Non-toxic” in [14]; 3.7 s in [16]; “Non-toxic” in [18]. Moreover, in [19], the Activity was determined as 4.067 s. For the same molecule, the inhibition in vivo at 100 mg/kg in data set [4] turned out to be 28%; in [6], 53.5%; in data set [10] it was 43.4%; in [12], 51.2%; in data set [15], 4.77%; in data set [17], 13.4%.

With `Cc1ccc2c(Cc3nn4c(C=O)c(-c5ccc(Cl)cc5)nc4s3)coc2c1`, the Activity in [1] was 142.89%; in [2], 193.21%; in [3], “Non-toxic”; in data set [5] it was 6.517 s; in [7], “Non-toxic”; in [8], 7.867 s. For the same molecule, the Activity in data set [9] is given as 6.667 s; in data set [11], “Non-toxic”; in [13], “Non-toxic”; in data set [14], “Non-toxic”; in [16], 3.55 s; in data set [18] it was “Non-toxic”. The Activity in data set [19] was found to be 5.35 s. Further, the inhibition in vivo at 100 mg/kg in data set [4] was 24.3%; in data set [6], 48.8%; in [10], 42.5%; in [12], 47.2%; in data set [15], 3.6%; in [17], 11.4%.

Consider `Cc1ccc2c(Cc3nn4c(CO)c(-c5ccc(Cl)cc5)nc4s3)coc2c1`, for which the Activity in data set [1] was 102.49%; in data set [2], 165.85%; in data set [3] it was “Non-toxic”; in [5], 5.433 s; in data set [7], “Non-toxic”; in data set [8] it was 7.133 s. In addition, the Activity in data set [9] is 5.467 s; in data set [11], “Non-toxic”; in [13], “Non-toxic”; in data set [14], “Non-toxic”; in data set [16], 3.65 s; in data set [18] it was “Non-toxic”. For the same molecule, in data set [19], the Activity worked out at 4.35 s. Also, the inhibition in vivo at 100 mg/kg was 28.9% in data set [4]; 58.9% in data set [6]; 45.9% in data set [10]; 54.3% in data set [12]; 9.61% in [15]; 14.5% in [17].

For the origin of these results see ChEMBL document CHEMBL1140193, “Synthesis and anti-inflammatory evaluation of methylene bridged benzofuranyl imidazo[2,1-b][1,3,4]thiadiazoles” (Eur J Med Chem, 2008).
